Experimental findings from PubChem BioAssay AID652286 (Sanford-Burnham Center for Chemical Genomics, 2013) are described below.

Where “and” joins values, the source holds several entries; their conditions need not be identical. Equal values may be shown once. Calls of active or inactive are those of the source.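 The calls were made as follows: active = compounds halving thioesterase enzyme activity at 20 µM or lower; inactive = the rest.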

The assay deals with Fatty acid synthase (Homo sapiens) (UniProt P49327). The experiment in a line: inhibition of FAS-TE enzyme activity – biochemical, kinetic fluorescence, OMFH substrate, round 2, powder samples, SAR follow-up (AID 652286). The settings on record: recombinant FAS-TE, OMFH fluorogenic substrate. Put shortly:
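Test system: FAS thioesterase domain enzyme / Buffer or medium: 100 mM Tris-HCl pH 7.5, 50 mM NaCl, 500 mM sarcosine, TCEP, Brij35 / Times: kinetic reads every 10 min at room temperature / Doses: concentration series with 5.5% DMSO / Reagent: fluorogenic OMFH substrate, 60 µM in 2x stock solution / Signal: fluorescence at 480/540 nm, kinetic mode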

Sequence of Fatty acid synthase (Homo sapiens) (P49327 whole entry, looked up, the tested form may be a part): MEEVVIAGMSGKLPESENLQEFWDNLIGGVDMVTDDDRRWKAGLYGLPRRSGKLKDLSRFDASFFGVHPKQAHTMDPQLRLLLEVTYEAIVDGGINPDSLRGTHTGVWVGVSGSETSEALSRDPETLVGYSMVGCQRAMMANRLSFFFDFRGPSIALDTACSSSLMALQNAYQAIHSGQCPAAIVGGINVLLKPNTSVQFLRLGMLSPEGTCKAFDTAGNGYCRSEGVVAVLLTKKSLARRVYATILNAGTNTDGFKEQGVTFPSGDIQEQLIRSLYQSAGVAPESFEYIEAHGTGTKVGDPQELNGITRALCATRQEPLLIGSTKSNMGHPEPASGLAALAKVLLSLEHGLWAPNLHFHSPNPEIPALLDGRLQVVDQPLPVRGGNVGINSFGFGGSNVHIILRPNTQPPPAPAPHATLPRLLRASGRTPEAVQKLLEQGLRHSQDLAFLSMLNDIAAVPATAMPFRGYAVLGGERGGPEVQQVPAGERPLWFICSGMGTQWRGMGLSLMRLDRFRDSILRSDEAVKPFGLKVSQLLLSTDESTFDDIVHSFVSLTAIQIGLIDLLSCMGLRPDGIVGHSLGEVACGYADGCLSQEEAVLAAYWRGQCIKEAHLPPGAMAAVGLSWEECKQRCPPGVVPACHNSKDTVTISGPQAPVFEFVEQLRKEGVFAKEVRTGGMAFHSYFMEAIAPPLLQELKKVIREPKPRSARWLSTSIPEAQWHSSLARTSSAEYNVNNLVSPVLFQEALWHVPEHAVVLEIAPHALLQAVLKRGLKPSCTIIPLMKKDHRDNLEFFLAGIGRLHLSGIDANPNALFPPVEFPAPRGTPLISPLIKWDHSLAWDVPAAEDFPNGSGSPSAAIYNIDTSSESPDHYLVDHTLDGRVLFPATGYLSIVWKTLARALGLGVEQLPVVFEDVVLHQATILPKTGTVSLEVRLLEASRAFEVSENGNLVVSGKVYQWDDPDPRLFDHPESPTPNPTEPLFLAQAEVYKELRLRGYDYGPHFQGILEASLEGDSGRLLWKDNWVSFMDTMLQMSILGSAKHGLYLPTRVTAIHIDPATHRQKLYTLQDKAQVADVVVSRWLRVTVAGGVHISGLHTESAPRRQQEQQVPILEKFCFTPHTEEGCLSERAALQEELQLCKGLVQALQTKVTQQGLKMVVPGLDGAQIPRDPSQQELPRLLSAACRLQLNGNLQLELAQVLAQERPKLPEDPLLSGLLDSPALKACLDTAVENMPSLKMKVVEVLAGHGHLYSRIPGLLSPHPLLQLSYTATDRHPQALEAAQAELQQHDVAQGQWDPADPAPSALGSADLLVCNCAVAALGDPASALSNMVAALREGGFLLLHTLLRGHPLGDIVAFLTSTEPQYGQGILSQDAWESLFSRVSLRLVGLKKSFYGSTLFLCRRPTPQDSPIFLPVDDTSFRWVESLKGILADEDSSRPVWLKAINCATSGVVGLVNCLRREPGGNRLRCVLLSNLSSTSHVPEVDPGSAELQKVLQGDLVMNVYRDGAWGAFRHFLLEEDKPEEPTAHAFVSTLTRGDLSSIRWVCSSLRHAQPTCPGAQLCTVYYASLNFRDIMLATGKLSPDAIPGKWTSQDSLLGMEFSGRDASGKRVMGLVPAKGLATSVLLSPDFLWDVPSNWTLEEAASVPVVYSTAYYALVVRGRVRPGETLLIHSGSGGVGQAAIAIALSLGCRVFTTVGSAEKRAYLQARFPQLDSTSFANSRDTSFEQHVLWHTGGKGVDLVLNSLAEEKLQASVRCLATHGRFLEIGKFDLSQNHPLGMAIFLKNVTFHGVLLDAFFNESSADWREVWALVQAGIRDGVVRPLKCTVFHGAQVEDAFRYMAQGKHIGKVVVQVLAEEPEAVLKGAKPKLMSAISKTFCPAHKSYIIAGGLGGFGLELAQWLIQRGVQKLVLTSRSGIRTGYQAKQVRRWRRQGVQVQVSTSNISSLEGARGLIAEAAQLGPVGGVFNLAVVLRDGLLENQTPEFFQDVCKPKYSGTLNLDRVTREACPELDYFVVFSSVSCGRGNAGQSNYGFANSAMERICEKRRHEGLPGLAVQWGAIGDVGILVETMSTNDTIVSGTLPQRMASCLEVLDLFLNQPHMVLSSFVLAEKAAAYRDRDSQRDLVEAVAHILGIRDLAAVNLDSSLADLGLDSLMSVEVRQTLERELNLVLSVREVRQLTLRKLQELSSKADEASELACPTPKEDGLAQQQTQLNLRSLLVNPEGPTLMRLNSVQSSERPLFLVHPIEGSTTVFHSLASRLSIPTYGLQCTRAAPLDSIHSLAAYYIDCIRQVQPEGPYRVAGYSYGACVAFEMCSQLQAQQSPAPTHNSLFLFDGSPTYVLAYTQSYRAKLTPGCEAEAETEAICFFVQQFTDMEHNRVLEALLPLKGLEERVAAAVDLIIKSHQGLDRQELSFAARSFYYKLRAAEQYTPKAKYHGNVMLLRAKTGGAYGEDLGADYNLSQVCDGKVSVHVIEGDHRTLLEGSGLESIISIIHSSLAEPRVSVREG

One may read the IC50 as the midpoint of a concentration-inhibition curve. With `CCCCCCC(=O)Nc1nc(-c2ccc(S(=O)(=O)N(CC)CC)cc2)cs1`, the half-maximal inhibitory concentration (IC50) was 1400 nM.
For `CCCCCCC(=O)Nc1nc(-c2ccc(S(=O)(=O)N3CCCCC3C)cc2)cs1` (stereo not drawn) the value was 4430 nM; for `CCCCCCC(=O)Nc1nc(-c2ccc(S(=O)(=O)N3CCC(C)CC3)cc2)cs1`, 5850 nM.
Consider `CCCCCC(=O)Nc1nc(-c2ccc(S(=O)(=O)N3CCCC3)cc2)cs1`, for which the IC50 is 137 nM.
For `CCC(CC)C(=O)Nc1nc(-c2ccc(S(=O)(=O)N3CCC(C)CC3)cc2)cs1` the value was 1820 nM.
`CCC(C)C(=O)Nc1nc(-c2ccc(S(=O)(=O)N3CCC(C)CC3)cc2)cs1` (stereo not drawn): the IC50 is 405 nM.
For `CCC(C)C(=O)Nc1nc(-c2ccc(S(=O)(=O)N3CCCC3)cc2)cs1` (stereo not drawn) the value was 141 nM.
Consider `CCCCC(=O)Nc1nc(-c2ccc(S(=O)(=O)N3CCCCC3C)cc2)cs1` (stereo not drawn), for which the IC50 is 358 nM.
On to `CC(C)CC(=O)Nc1nc(-c2ccc(S(=O)(=O)N3CCCC3)cc2)cs1`, for which the half-maximal inhibitory concentration (IC50) was 1640 nM.
For the compound `Cn1c(SCC(=O)Nc2ncc(C(F)(F)F)cc2Cl)nnc1-c1ccc(Cl)cc1`, the concentration for half-maximal inhibition (IC50) is 682 nM.
For `CCCCCC(=O)Nc1nc(-c2ccc(S(=O)(=O)N(CC)CC)cc2)cs1` the value was 190 nM; for `CCCCCC(=O)Nc1nc(-c2ccc(S(=O)(=O)N3CCC(C)CC3)cc2)cs1`, 762 nM.
`CC1CCN(S(=O)(=O)c2ccc(-c3csc(NC(=O)C(C)C)n3)cc2)CC1`: the half-maximal inhibitory concentration (IC50) was 489 nM.
As to `CN(Cc1ccc(C(C)(C)C)cc1)C(=O)Cc1ccc(S(=O)(=O)N2CCOCC2)s1`, the IC50 was 365 nM.
Regarding `CCC(C)C(=O)Nc1nc(-c2ccc(S(=O)(=O)N(CC)CC)cc2)cs1` (stereo not drawn), the half-maximal inhibitory concentration (IC50) is 1060 nM and 152 nM.
Take `CCCCCCC(=O)Nc1nc(-c2ccc(S(=O)(=O)N3CCCC3)cc2)cs1`: the IC50 is 874 nM.
Take `CCC(CC)C(=O)Nc1nc(-c2ccc(S(=O)(=O)N3CCCC3)cc2)cs1`: the half-inhibitory concentration (IC50) was 254 nM.
As to `CCCCC(=O)Nc1nc(-c2ccc(S(=O)(=O)N3CCOCC3)cc2)cs1`, the concentration for half-maximal inhibition (IC50) was 201 nM.
As for `CCCCCCCCCCC[C@H](C[C@@H]1OC(=O)[C@H]1CCCCCC)OC(=O)[C@@H](NC=O)C(C)C`, the IC50 is 122 nM.
As to `CCCCCC(=O)Nc1nc(-c2ccc(S(=O)(=O)N3CCCCC3C)cc2)cs1` (stereo not drawn), the 50% inhibitory concentration (IC50) is 552 nM.
As for `CCC(CC)C(=O)Nc1nc(-c2ccc(S(=O)(=O)N(CC)CC)cc2)cs1`, the IC50 was 343 nM.
In the case of `CC(C)CC(=O)Nc1nc(-c2ccc(S(=O)(=O)N3CCC(C)CC3)cc2)cs1`, the IC50 entry was “inactive”.
Consider `CCC(C)C(=O)Nc1nc(-c2ccc(S(=O)(=O)N3CCCCC3C)cc2)cs1` (stereo not drawn), for which the half-maximal inhibitory concentration (IC50) is 278 nM.
